The record followed here is ChEMBL document CHEMBL4257581, “Discovery of Small Molecule Splicing Modulators of Survival Motor Neuron-2 (SMN2) for the Treatment of Spinal Muscular Atrophy (SMA)” (J Med Chem, 2018).

For orientation: logD means lipophilicity at a set pH, counting ionised and neutral species. As a reminder, the pKa is the pH at which an ionisable group is half protonated. High values mean a group that holds its proton tightly, low ones a group that gives up its proton readily. What is called bioavailability is dose-corrected exposure relative to a reference, in per cent. What is called AUC is the area under the concentration-time curve, a measure of exposure. As a reminder, the half-life is the time in which the quantity being followed falls by half. Read a low half-life as fast loss. In general, AUC(0-t) refers to the area under the concentration-time curve up to a stated or last time point. A low value points to less exposure. One may read the solubility as the concentration that dissolves in the medium under given conditions. Read a low solubility as a poorly soluble substance.

A short description of series [1]: Lipophilicity, log D of the compound at pH 7.4. The format is physicochemical. The conditions noted are these: buffer.
Series [2] in a line: Permeability of the compound at 5 uM after 4 hrs by PAMPA. It counts as ADME. On the technique in general: PAMPA measures passive passage across an artificial lipid membrane.
Series [3] is described as follows: Dissociation constant, pKa of the compound. It counts as physicochemical.
For the next series, the species on record is Mus musculus. Nature of the series: Stabilization of SMN2 mRNA in mouse myoblasts assessed as increase in SMN protein level by ELISA relative to DMSO control. A general note: An ELISA detects its analyte on a solid surface through an enzyme-linked reagent.
Series [4] is described as follows: Oral bioavailability in Sprague-Dawley rat at 10 mg/kg. It counts as ADME, organism-based. Conditions: in vivo.
The nature of series [5]: AUC in Sprague-Dawley rat at 1 mg/kg, iv or 10 mg/kg, po. It counts as ADME, organism-based. Conditions: in vivo.
The nature of series [6]: Drug level in Sprague-Dawley rat brain at 1 mg/kg, iv or 10 mg/kg, po after 7 hrs. The format is ADME, organism-based. Conditions: read-out: Drug uptake.
Series [7] can be described thus: Clearance in Sprague-Dawley rat at 1 mg/kg, iv or 10 mg/kg, po. It counts as ADME, organism-based. The conditions noted are these: in vivo.
Series [8] can be described thus: AUC in mouse brain at 10 mg/kg, po. It counts as ADME, organism-based. Summed up: (§1)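 Mouse PK: oral arm dosed at 10 mg/kg p.o. alongside a 1 mg/kg i.v. arm. Plasma and brain AUC were taken from the oral arm.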
Series [9] in a line: Oral bioavailability in mouse at 10 mg/kg. It counts as ADME, organism-based. The conditions noted are these: in vivo. Summed up:
as §1

Series [10] in a line: Half life in mouse at 1 mg/kg, iv or 10 mg/kg, po. It counts as ADME, organism-based. Conditions: in vivo. The method in brief:
(§2)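 Mouse PK with dosing at 1 mg/kg i.v. and 10 mg/kg p.o.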

A short description of series [11]: Intrinsic clearance in rat liver microsomes at 1 uM up to 30 mins in presence of NADPH by LC-MS/MS analysis. It counts as ADME, microsome. Conditions: read-out: CLH. On the technique in general: Liver microsomes are vesicles of endoplasmic reticulum, rich in cytochrome P450 enzymes.
The nature of series [12]: AUC in mouse plasma at 10 mg/kg, po. The format is ADME, organism-based. Summed up:
as §1

The nature of series [13]: Clearance in mouse at 1 mg/kg, iv or 10 mg/kg, po. It counts as ADME, organism-based. The conditions noted are these: in vivo. The method in brief:
as §2

The species entered for another series is Homo sapiens. Nature of the series: Stabilization of SMN2 mRNA in human spinal muscular atrophy patient derived fibroblasts by ELISA.
Series [14] in a line: Plasma clearance in C57BL/6 mouse at 1 mg/kg, iv or 5 mg/kg, po. It counts as ADME, organism-based. Summed up: (§3)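 Mice received single doses of 1 mg/kg i.v. or 5 mg/kg p.o. (n = 2). The vehicle was 10% 0.1 N HCl, 10% PG, 25 (20%) Solutol and 100 mM pH 5 citrate buffer. Plasma was sampled for PK parameters.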
Series [15] can be described thus: Intrinsic clearance in mouse liver microsomes at 1 uM up to 30 mins in presence of NADPH by LC-MS/MS analysis. The format is ADME, microsome. Conditions: read-out: CLH.
Series [16] can be described thus: Drug level in brain in C57BL/6 mouse brain at 1 mg/kg, iv or 5 mg/kg, po. It counts as ADME, organism-based. Conditions: in vivo, read-out: Drug uptake.
The nature of series [17]: AUC (0 to 7 hrs) in C57BL/6 mouse plasma at 1 mg/kg, iv or 5 mg/kg, po. It counts as ADME, organism-based. Summed up: as §3
Series [18] can be described thus: Oral bioavailability in C57BL/6 mouse at 5 mg/kg. It counts as ADME, organism-based. The conditions noted are these: in vivo. Summed up:
as §3

A short description of series [19]: Solubility of the compound at pH 6.8. It counts as physicochemical. Conditions: buffer.
Series [20] can be described thus: Drug level in mouse brain at 10 mg/kg, po after 7 hrs. It counts as ADME, organism-based. Conditions: read-out: Drug uptake. Summed up:
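Mouse PK at 10 mg/kg p.o. Brain concentration was measured at a single time point, 7 h after the oral dose.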

In the case of `CC1(C)CC(Cc2ccc(-c3ccc(-c4cn[nH]c4)cc3O)nn2)CC(C)(C)N1`, the logD in [1] was 2.89. The “log(permeability)” value in [2] is on record as -5.3.

Regarding `Oc1cc(-n2cccn2)ccc1-c1ccc(OC2CCNCC2(F)F)nn1` (stereo not drawn), the pKa in series [3] amounted to 5.89. Also, the log distribution coefficient (logD) in series [1] was 2.59. Also, in the series listed under Mus musculus, the fold change (FC) was 1.2.

For `CC1(C)CC(Oc2ccc(-c3ccc(-n4cccn4)cc3O)nn2)CC(C)(C)N1`, in series [3], the pKa came to 10.1. The logD in series [1] was determined as 2.79.

As for `Oc1cc(-c2cn[nH]c2)ccc1-c1ccc(N2C[C@H]3CNC[C@H]3C2)nn1`, the logD in series [1] amounted to 0.58.

For `CN(c1ccc(-c2ccc(-c3cn[nH]c3)cc2O)nn1)C1CC(C)(C)NC(C)(C)C1`, the bioavailability in series [4] was found to be 53%. In series [1], this compound showed a pH-dependent lipophilicity (logD) of 2.92. Also, in series [2], the “log(permeability)” value was -5.4. The compound further returned an AUC in [5] of 2.3 µM·h. The concentration at 7 h in [6] amounted to 58 nM. In addition, the fold change (FC) in the series filed under Mus musculus was 3.1. In series [7], this compound displayed a clearance of 22 mL/min/kg.

`CN(c1ccc(-c2ccc(-n3cc(CO)cn3)cc2O)nn1)C1CC(C)(C)NC(C)(C)C1` registered a logD in [1] of 2.16. In addition, the “log(permeability)” value in series [2] is recorded as -5.5.

As to `CC1(C)CC(Nc2ccc(-c3ccc4ccccc4c3)nn2)CC(C)(C)N1`, in the series filed under Mus musculus, the fold change (FC) was determined as 2.3.

Compound `CN(c1ccc(-c2cc3cccnc3cc2O)nn1)C1CC(C)(C)NC(C)(C)C1` registered a bioavailability in series [4] of 46%. In series [1], the logD was 3.23. Further, the “log(permeability)” value in series [2] is reported as -4.5. The exposure (AUC) in series [5] turned out to be 1.17 µM·h. Moreover, in [6], the concentration at 7 h turned out to be 68 nM. The fold change (FC) in the series listed under Mus musculus is 2.9. The clearance in [7] is 35 mL/min/kg.

Consider `CN(c1ccc(-c2cc3ccccc3s2)nn1)C1CC(C)(C)NC(C)(C)C1`, for which the logD in series [1] was found to be 3.4. The AUC turned out to be 17.4 µM·h in series [8] and 4.9 µM·h in series [12]. This compound returned a bioavailability in series [9] of 100%. In [10], this compound gave a half-life of 3.2 h. Moreover, the microsomal CLint at 1 µM in [11] was found to be 40 µL/min/mg. This compound returned a clearance in series [13] of 100 mL/min/kg.

On to `CC1(C)CC(Oc2ccc(-c3ccc(-c4cn[nH]c4)cc3O)nn2)CC(C)(C)N1` [BRANAPLAM], for which, in series [4], the bioavailability turned out to be 63%. The same compound registered a pH-dependent lipophilicity (logD) in series [1] of 2.51. Also, the “log(permeability)” value in [2] is -4.9. This compound also gave an exposure (AUC) in [5] of 3.03 µM·h. Further, in series [6], the concentration at 7 h turned out to be 914 nM. For the same compound, the clearance in [7] amounted to 25 mL/min/kg.

As for `CC1(C)CC(Oc2ccc(-c3ccc(-n4cccn4)cc3O)nn2)CC(C)(C)N1CC(F)(F)F`, the logD in [1] came to 4.65. Besides, in the series listed under Mus musculus, the fold change (FC) worked out at 1.1.

`CN(c1ccc(-c2ccc(-n3ccc(N)n3)cc2O)nn1)C1CC(C)(C)NC(C)(C)C1` gave a bioavailability in [4] of 4%. This compound also registered a pH-dependent lipophilicity (logD) in series [1] of 2.52. Moreover, in series [2], the “log(permeability)” value is -5.2. The compound also registered an AUC in series [5] of 0.092 µM·h. Besides, the concentration at 7 h in series [6] is less than 2.4 nM. Further, the fold change (FC) in the series filed under Mus musculus worked out at 2.8. In [7], this compound returned a clearance of 16 mL/min/kg.

With `CN(c1ccc(-c2ccc(-n3cccn3)cc2O)nn1)C1CC(C)(C)NC(C)(C)C1`, the pKa in series [3] was found to be 10.3. In [1], the logD turned out to be 3.11. Besides, the fold change (FC) in the series filed under Mus musculus was 3.1.

Take `COc1cc(C#N)ccc1-c1ccc(N(C)C2CC(C)(C)NC(C)(C)C2)nn1`: the fold change (FC) in the series listed under Mus musculus was 2.3.

Turning to `CC1(C)CC(Nc2ccc(-c3cccc4ccccc34)nn2)CC(C)(C)N1`, the fold change (FC) in the series listed under Mus musculus amounted to 1.

As for `Oc1cc(-n2cccn2)ccc1-c1ccc(OC2CCNCC2)nn1`, the log distribution coefficient (logD) in series [1] was 0.69.

Turning to `CC1(C)CC(Nc2ccc(-c3cc4ccccc4s3)nn2)CC(C)(C)N1`, the pKa in series [3] worked out at 10. For the same compound, the fold change (FC) in the series filed under Homo sapiens was found to be 1.5; in the series listed under Mus musculus, 2.5. Besides, the logD in series [1] came to 2.67. Further, the clearance in series [14] stood at 113 mL/min/kg. Besides, the results for the microsomal CLint at 1 µM in series [11] and in series [15] were 22.6 µL/min/mg and 23.5 µL/min/mg, respectively. In addition, the concentration in series [16] was less than 2.7 nM. The AUC(0-t) in series [17] was 0.4 µM·h. The compound further came in with a bioavailability in series [18] of 18%. Also, the solubility in series [19] is more than 1000 µM.

In series [1], `CN(c1ccc(-c2ccc(C#N)cc2O)nn1)C1CC(C)(C)NC(C)(C)C1` came in with a pH-dependent lipophilicity (logD) of 3.2. Moreover, the bioavailability in series [9] was determined as 37%. The compound further showed a half-life in series [10] of 4.5 h. Also, the microsomal CLint at 1 µM in [11] was 7 µL/min/mg. The compound also returned an AUC in series [12] of 5.2 µM·h. In [20], the concentration at 7 h was 2000 nM. The fold change (FC) in the series listed under Mus musculus came to 3.1. The compound further yielded a clearance in [13] of 23 mL/min/kg.

`CN(c1ccc(-c2cc3ccccc3cc2O)nn1)C1CC(C)(C)NC(C)(C)C1`: in [1], the pH-dependent lipophilicity (logD) came to 4. Moreover, the results for the AUC in [8] and in series [12] were 36.7 µM·h and 16.9 µM·h, respectively. Also, the bioavailability in series [9] is 100%. The compound further showed a half-life in series [10] of 3.7 h. In addition, the microsomal CLint at 1 µM in [11] was 17 µL/min/mg. The fold change (FC) in the series filed under Mus musculus lay within 2.4 to 2.5. The clearance in series [13] stood at 56 mL/min/kg.

The compound `Oc1cc(-c2cn[nH]c2)ccc1-c1ccc(N2CCC3(CCCNC3)C2)nn1` (stereo not drawn) displayed a logD in series [1] of 1.2.

In [4], `CN(c1ccc(-c2cc3cnccc3cc2O)nn1)C1CC(C)(C)NC(C)(C)C1` yielded a bioavailability of 100%. The compound further showed a pH-dependent lipophilicity (logD) in series [1] of 3.07. For the same compound, the “log(permeability)” value in [2] was -4.3. Moreover, the exposure (AUC) in [5] came out at 1.35 µM·h. For the same compound, the concentration at 7 h in series [6] was determined as 630 nM. For the same compound, the fold change (FC) in the series listed under Mus musculus is 2.6. Also, the clearance in series [7] was found to be 57 mL/min/kg.
